Results reported in ChEMBL document CHEMBL4316619 (Bioorg Med Chem Lett, 2019).
The source made the active and inactive calls. The calls are words filed in the database; no cut-off is given here.

Legend:
[1] = Apparent permeability across basolateral to apical side in human Caco2 cells measured after 2 hrs; type: ADME, cell-based; details: caco-2, 2 h
How it was run: (§1)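 Permeability was measured across Caco-2 monolayers in both directions, apical to basolateral and basolateral to apical. […] Runs were done with and without 3% BSA, and mass recovery (%) was reported for each direction. Efflux ratio = Papp B→A / Papp A→B.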

[2] = tested on: MDCK; assay: Cytotoxicity against MDCK cells assessed as reduction in cell viability measured after 48 hrs by CellTiter Glo assay; type: cell-based, Canis lupus familiaris; details: dog
How it was run: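 MDCK cells were incubated with compound under the conditions of the 48 h replication assay. Cytotoxicity was read with the CellTiter-Glo ATP viability assay. Follow-up viability testing used 5, 10, 50 and 100 μM.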

[3] = Toxicity in C57BL/6 mouse assessed as effect on liver at 30 mg/kg, ip; type: organism-based; details: in vivo
[4] = Tmax in C57BL/6 mouse plasma at 30 mg/kg, ip; type: ADME, organism-based; details: C57BL/6, mouse, plasma, read-out: Tmax
How it was run: (§2)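 Male C57BL/6 mice, single intraperitoneal 30 mg/kg dose, N=3. Plasma, liver and lung concentrations followed over time to give concentration-time profiles, from which Tmax, Cmax, terminal t1/2, AUClast and AUCINF were derived.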

[5] = Aqueous kinetic solubility of the compound; type: physicochemical; details: buffer
[6] = Tmax in C57BL/6 mouse lung at 30 mg/kg, ip; type: ADME, organism-based; how it was run: as §2
[7] = AUClast in C57BL/6 mouse liver at 30 mg/kg, ip; type: ADME, organism-based; parameters: dose 30 mg/kg, time 0 - last, route intraperitoneal
How it was run: (§3)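 Male C57BL/6 mice received a single intraperitoneal dose of 30 mg/kg (N=3). Compound concentrations were followed over time in plasma, liver and lung. Tmax, Cmax, terminal t1/2, AUClast and AUCINF were derived from the mean concentration-time profiles.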

[8] = AUC (infinity) in C57BL/6 mouse liver at 30 mg/kg, ip; type: ADME, organism-based; parameters: dose 30 mg/kg, time infinity, route intraperitoneal; how it was run: as §3
[9] = Apparent permeability across apical to basolateral side in human Caco2 cells measured after 2 hrs; type: ADME, cell-based; details: caco-2, 2 h; how it was run: as §1
[10] = Toxicity in C57BL/6 mouse assessed as adverse effect at 30 mg/kg, ip; type: organism-based; details: in vivo
[11] = AUC (infinity) in C57BL/6 mouse plasma at 30 mg/kg, ip; type: ADME, organism-based; parameters: dose 30 mg/kg, route intraperitoneal, time infinity; how it was run: as §3
[12] = Toxicity in C57BL/6 mouse assessed as effect on lungs at 30 mg/kg, ip; type: organism-based; details: in vivo
[13] = (§4) Cytotoxicity against MDCK cells assessed as reduction in cell viability measured on day 5 by Celltiter-Glo luminescence assay; type: cell-based, Canis lupus familiaris; details: dog, MDCK cells
How it was run: (§5)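 MDCK cells were infected with seasonal influenza A strains through NIAID resources and scored for protection from virus-induced cell death. Compounds were tested at four concentrations (0.8, 4, 20, 100 μM). EC50/EC90 (reduction of viral cell death) and CC50 (reduction of cell viability) were derived in μM, and SI50 = CC50/EC50.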

[14] = Terminal half life in C57BL/6 mouse liver at 30 mg/kg, ip; type: ADME, organism-based; details: read-out: beta t1/2 (converted); how it was run: as §2
[15] = AUClast in C57BL/6 mouse lung at 30 mg/kg, ip; type: ADME, organism-based; parameters: dose 30 mg/kg, route intraperitoneal, time 0 - last; how it was run: as §3
[16] = Stability of the compound in mouse liver microsomes assessed as parent compound remaining measured immediately; type: ADME, Microsome; details: read-out: Stability
How it was run: (§6)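 Mouse liver microsomes; percent parent compound remaining measured at 0, 15 and 30 min.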

[17] = tested on: Saccharomyces cerevisiae; assay: Effect on growth of Yeast 9526-6-2 harboring pYES at 50 uM measured up to 60 hrs; type: organism-based; details: in vivo
How it was run: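 Control yeast carrying empty pYES and NS1-expressing NS1-pYES strain grown with DMSO or compound at 50 μM. Growth measured as OD600 at 22, 42 and 60 h.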

[18] = Terminal half life in C57BL/6 mouse plasma at 30 mg/kg, ip; type: ADME, organism-based; details: C57BL/6, mouse, plasma, read-out: beta t1/2 (converted); how it was run: as §2
[19] = Cmax in C57BL/6 mouse lung at 30 mg/kg, ip; type: ADME, organism-based; parameters: dose 30 mg/kg, route intraperitoneal; how it was run: as §3
[20] = Cmax in C57BL/6 mouse plasma at 30 mg/kg, ip; type: ADME, organism-based; parameters: dose 30 mg/kg, route intraperitoneal; details: C57BL/6, mouse, plasma, read-out: Cmax; how it was run: as §3
[21] = Cmax in C57BL/6 mouse liver at 30 mg/kg, ip; type: ADME, organism-based; parameters: dose 30 mg/kg, route intraperitoneal; how it was run: as §3
[22] = Tmax in C57BL/6 mouse liver at 30 mg/kg, ip; type: ADME, organism-based; how it was run: as §2
[23] = Stability of the compound in mouse liver microsomes assessed as parent compound remaining measured after 15 mins; type: ADME, Microsome; details: read-out: Stability; how it was run: as §6
[24] = AUClast in C57BL/6 mouse plasma at 30 mg/kg, ip; type: ADME, organism-based; parameters: dose 30 mg/kg, route intraperitoneal, time 0 - last; how it was run: as §3
[25] = Terminal half life in C57BL/6 mouse lung at 30 mg/kg, ip; type: ADME, organism-based; details: read-out: beta t1/2 (converted); how it was run: as §2
[26] = AUC (infinity) in C57BL/6 mouse lung at 30 mg/kg, ip; type: ADME, organism-based; parameters: dose 30 mg/kg, route intraperitoneal, time infinity; how it was run: as §3
[27] = Stability of the compound in mouse liver microsomes assessed as parent compound remaining measured after 30 mins; type: ADME, Microsome; details: read-out: Stability; how it was run: as §6
[28] = tested on: Influenza B virus; assay: Antiviral activity against Influenza B virus (B/Brisbane/60/2008) infected in MDCK cells assessed as reduction in virus-induced cytopathic effect measured on day 5 by Celltiter-Glo luminescence assay; type: functional, organism-based
[29] = tested on: Influenza A virus H3N2; assay: Antiviral activity against Influenza A virus (A/Brisbane/10/2007(H3N2)) infected in MDCK cells assessed as reduction in virus-induced cytopathic effect measured on day 5 by Celltiter-Glo luminescence assay; type: functional, organism-based; details: 120 h; how it was run: as §5
[30] = tested on: MDCK; assay: as §4; type: cell-based, Canis lupus familiaris; details: dog, mdck; how it was run: as §5
[31] = tested on: Influenza A virus; assay: Antiviral activity against Influenza A virus (A/California/7/2009(H1N1)) infected in MDCK cells assessed as reduction in virus-induced cytopathic effect measured on day 5 by Celltiter-Glo luminescence assay; type: functional, organism-based; details: 120 h; how it was run: as §5
[32] = tested on: Influenza A virus; assay: Antiviral activity against Influenza A virus A/PR/8/34 (H1N1) infected in MDCK cells assessed as fold reduction in virus titer at 10 uM measured after 48 hrs by hemagglutination assay relative to control; type: functional, A/Puerto Rico/8/1934(H1N1)
How it was run: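 MDCK cells were infected with A/PR/8/34 (H1N1) at MOI 0.1 and incubated with compound for 48 h. Supernatant virus was then quantified by hemagglutination assay and standard TCID50 analysis. The single-concentration screen used 10 μM and reports fold reduction in titer. Dose-response runs used triplicate cultures, with percent titer decrease back-calculated from TCID50.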

COc1cc(-c2ccnc3c2c(C)nn3-c2cccc(C(F)(F)F)c2)ccc1O
Papp [1]: 0.38 ×10⁻⁶ cm/s
Activity [2]: Non-Toxic
Activity [3]: Non-Toxic
Tmax [4]: 4.98 min
Kinetic_solubility [5]: 1.7 µM
Tmax [6]: 4.98 min
AUC(0-t) [7]: 119000 ng·h/mL
AUC(0-inf) [8]: 120000 ng·h/mL
Papp [9]: 0.13 ×10⁻⁶ cm/s
Activity [10]: Non-Toxic
AUC(0-inf) [11]: 5970 ng·h/mL
Activity [12]: Non-Toxic
CC50 at 5 day [13]: 24.5 to 49 µM
half-life [14]: 5.3 h
AUC(0-t) [15]: 49100 ng·h/mL
remaining at 0 min [16]: 100%
Activity [17]: Non-Toxic
half-life [18]: 5.2 h
Cmax [19]: 36200 ng/mL
Cmax [20]: 4470 ng/mL
Cmax [21]: 64000 ng/mL
Tmax [22]: 4.98 min
remaining at 0.25 h [23]: 25%
AUC(0-t) [24]: 5960 ng·h/mL
half-life [25]: 5 h
AUC(0-inf) [26]: 49100 ng·h/mL
remaining at 0.5 h [27]: 16%

CCOc1cc(-c2c(C#N)c(O)nc3c2c(C)nn3-c2ccc(F)cc2)ccc1O
Activity [2]: Non-Toxic
Activity [28]: inactive
EC50 [29]: 47.6 µM
EC90 [29]: > 50 µM
CC50 [30]: > 50 µM
EC50 [31]: 1.7 µM
EC90 [31]: 4.9 µM
fold change (FC) [32]: 2
